Assay results: ChEMBL document CHEMBL3808332, “Identification of novel aminopiperidine derivatives for antibacterial activity against Gram-positive bacteria” (Bioorg Med Chem Lett, 2016)
Converted amounts (≈) assume the structure as drawn.

Key:
Staphylococcus aureus [1] = assay: Antibacterial activity against methicillin-resistant Staphylococcus aureus after 24 hrs by microdilution method; format: functional
Enterococcus faecalis = assay: Antibacterial activity against vancomycin-resistant Enterococcus faecalis after 24 hrs by microdilution method; format: functional
Enterococcus faecium [2] = assay: Antibacterial activity against vancomycin-resistant Enterococcus faecium after 24 hrs by microdilution method; format: functional
Escherichia coli = assay: Antibacterial activity against Escherichia coli after 24 hrs by microdilution method; format: functional
Streptococcus pneumoniae [3] = assay: Antibacterial activity against Penicillin-resistant Streptococcus pneumoniae after 24 hrs by microdilution method; format: functional
Pseudomonas aeruginosa = assay: Antibacterial activity against Pseudomonas aeruginosa after 24 hrs by microdilution method; format: functional
[4] = Apparent oral bioavailability in mouse plasma by LC-MS/MS analysis; format: ADME, organism-based
In short: (§1)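 Mice, n = 3–5 per group, given the compound intravenously and orally. Plasma pharmacokinetic parameters were derived: total plasma clearance, steady-state volume of distribution, apparent terminal elimination half-life, Tmax after oral dosing, and absolute oral bioavailability (%F).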

[5] = Volume of distribution at steady state in iv/po dosed mouse plasma by LC-MS/MS analysis; format: ADME, organism-based; conditions: read-out: Vdss; in short: as §1
[6] = Plasma clearance in iv/po dosed mouse by LC-MS/MS analysis; format: ADME, organism-based; in short: as §1
[7] = Apparent terminal half life in iv/po dosed mouse plasma by LC-MS/MS analysis; format: ADME, organism-based; conditions: read-out: betat1/2(app) (converted); in short: as §1
[8] = Tmax in iv/po dosed mouse plasma by LC-MS/MS analysis; format: ADME, organism-based; in short: as §1
Streptococcus pneumoniae [9] = assay: Antibacterial activity against Penicillin-resistant Streptococcus pneumoniae yonsei 15 infected in po dosed immunosuppressed mouse model assessed as inhibition of pulmonary infection administered bid for 3 days; format: functional; conditions: yonsei 15, po, 72 h
In short: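 Lung infection in immunosuppressed mice (n = 6/group) by intranasal inoculation with penicillin-resistant S. pneumoniae Yonsei15 at 1 × 10⁶ CFU per mouse. Treatment was oral, twice daily for 3 days. Day-7 survival was analysed by probit to give ED50 and 95% CI.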

Enterococcus faecium [10] = assay: Antibacterial activity against vancomycin-resistant Enterococcus faecium infected in po dosed immunosuppressed mouse model assessed as inhibition of systemic infection administered bid for 3 days; format: functional; conditions: 72 h
In short: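 Immunosuppressed mice (n = 6/group) received a systemic ip infection with a standard vancomycin-resistant E. faecium strain at 1 × 10⁹ CFU per mouse. Dosing was oral, BID, for 3 days. ED50 and 95% CI came from probit analysis of day-7 survival.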

Staphylococcus aureus [11] = assay: Antibacterial activity against methicillin-resistant Staphylococcus aureus infected in po dosed mouse model assessed as inhibition of systemic infection administered bid for 3 days; format: functional; conditions: 72 h
In short: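 Normal mice (n = 6/group) given a systemic ip challenge with a standard MRSA strain at 2 × 10⁸ CFU per mouse. Oral treatment twice daily for 3 days. Survival was scored at day 7, and ED50 with 95% CI was derived by probit analysis.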

[12] = target: T1, Peptide deformylase (Staphylococcus aureus) (UniProt P68826); assay: Inhibition of Staphylococcus aureus PDF using formyl-methionine-alanine-serine as substrate assessed as increase in NADH levels at 10 nM by microtiter ELISA
T1 sequence (whole entry): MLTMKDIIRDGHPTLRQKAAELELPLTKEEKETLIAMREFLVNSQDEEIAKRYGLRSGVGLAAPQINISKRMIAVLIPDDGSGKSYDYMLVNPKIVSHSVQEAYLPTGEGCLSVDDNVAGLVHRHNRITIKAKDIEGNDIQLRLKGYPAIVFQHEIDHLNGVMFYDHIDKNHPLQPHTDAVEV

Peptide deformylase = target: T2, Peptide deformylase (Staphylococcus aureus, UniProt P68826); assay: Inhibition of Staphylococcus aureus PDF using formyl-methionine-alanine-serine as substrate assessed as increase in NADH levels by microtiter ELISA
T2 sequence (P68826 whole entry): T1 sequence (whole entry)

[13] = target: T1, Peptide deformylase (Staphylococcus aureus); assay: Inhibition of Staphylococcus aureus PDF using formyl-methionine-alanine-serine as substrate assessed as increase in NADH levels at 30 nM by microtiter ELISA
[14] = target: T1, Peptide deformylase (Staphylococcus aureus); assay: Inhibition of Staphylococcus aureus PDF using formyl-methionine-alanine-serine as substrate assessed as increase in NADH levels at 100 nM by microtiter ELISA
[15] = target: T1, Peptide deformylase (Staphylococcus aureus); assay: Inhibition of Staphylococcus aureus PDF using formyl-methionine-alanine-serine as substrate assessed as increase in NADH levels at 3 nM by microtiter ELISA

| SMILES | MIC (Staphylococcus aureus [1]) [µg/mL] | MIC (Enterococcus faecalis) [µg/mL] | MIC (Enterococcus faecium [2]) [µg/mL] | MIC (Escherichia coli) [µg/mL] | MIC (Streptococcus pneumoniae [3]) [µg/mL] | MIC (Pseudomonas aeruginosa) [µg/mL] | other results |
| --- | --- | --- | --- | --- | --- | --- | --- |
| CC(C)(C)[C@H](NC(=O)[C@H](CC1CCCC1)CN(O)C=O)C(=O)N1CCC(NCc2ccco2)CC1 | 50 (≈ 102 µM) | 25 (≈ 51 µM) | 50 (≈ 102 µM) | > 50 | 1.6 (≈ 3.26 µM) | > 50 |  |
| CC(C)(C)[C@H](NC(=O)[C@H](CC1CCCC1)CN(O)C=O)C(=O)N1CCC(Nc2ccccc2)CC1 | 6.3 (≈ 12.9 µM) | 3.1 (≈ 6.37 µM) | 0.8 (≈ 1.64 µM) | > 50 | 0.8 (≈ 1.64 µM) | > 50 |  |
| CC(C)(C)[C@H](NC(=O)[C@H](CC1CCCC1)CN(O)C=O)C(=O)N1CCC(NC(=O)c2ccc(C#N)cc2)CC1 |  |  |  |  |  |  | bioavailability [4]: 55.5%; Vd [5]: 2.54 L/kg; clearance [6]: 44 mL/min/kg; half-life [7]: 55.2 min; Tmax [8]: 40.2 min |
| CC(=O)NC[C@H]1CN(c2ccc(N3CCOCC3)c(F)c2)C(=O)O1 [LINEZOLID] | 1.6 (≈ 4.74 µM) | 0.8 (≈ 2.37 µM) | 1.6 (≈ 4.74 µM) | > 50 | 0.8 (≈ 2.37 µM) | > 50 | ED50 (Streptococcus pneumoniae [9]): 1.5 mg/kg; ED50 (Enterococcus faecium [10]): 11.4 mg/kg; ED50 (Staphylococcus aureus [11]): 5 mg/kg |
| Cc1ccc(CNC2CCN(C(=O)[C@@H](NC(=O)[C@H](CC3CCCC3)CN(O)C=O)C(C)(C)C)CC2)cc1 | 6.3 (≈ 12.2 µM) | 3.1 (≈ 6.02 µM) | 0.4 (≈ 0.777 µM) |  | 0.4 (≈ 0.777 µM) |  |  |
| COc1ccc(CNC2CCN(C(=O)[C@@H](NC(=O)[C@H](CC3CCCC3)CN(O)C=O)C(C)(C)C)CC2)c(OC)c1 | 25 (≈ 44.6 µM) | 6.3 (≈ 11.2 µM) | 3.1 (≈ 5.53 µM) |  | 0.8 (≈ 1.43 µM) |  |  |
| CC(=O)Nc1ccc(CNC2CCN(C(=O)[C@@H](NC(=O)[C@H](CC3CCCC3)CN(O)C=O)C(C)(C)C)CC2)cc1 | > 50 | 12.5 (≈ 22.4 µM) | 25 (≈ 44.8 µM) |  | 1.6 (≈ 2.87 µM) |  |  |
| CC(C)(C)[C@H](NC(=O)[C@H](CC1CCCC1)CN(O)C=O)C(=O)N1CCC(N)CC1 | > 50 | 50 (≈ 122 µM) | > 50 | > 50 | 1.6 (≈ 3.9 µM) | > 50 |  |
| COc1ccc(CNC2CCN(C(=O)[C@@H](NC(=O)[C@H](CC3CCCC3)CN(O)C=O)C(C)(C)C)CC2)cc1 | 12.5 (≈ 23.6 µM) | 6.3 (≈ 11.9 µM) | 1.6 (≈ 3.01 µM) |  | 0.8 (≈ 1.51 µM) |  |  |
| CC(C)(C)[C@H](NC(=O)[C@H](CC1CCCC1)CN(O)C=O)C(=O)N1CCN(Cc2ccc3c(c2)OCO3)CC1 |  |  |  |  |  |  | inhibition [12]: 1%; IC50 (Peptide deformylase): 30 nM; inhibition [13]: 34%; inhibition [14]: 72% |
| CC(C)(C)[C@H](NC(=O)[C@H](CC1CCCC1)CN(O)C=O)C(=O)N1CCC(Nc2ccc3c(c2)OCO3)CC1 | 6.3 (≈ 11.9 µM) | 3.1 (≈ 5.84 µM) | 1.6 (≈ 3.02 µM) | > 50 | 0.4 (≈ 0.754 µM) | > 50 |  |
| CC(C)(C)[C@H](NC(=O)[C@H](CC1CCCC1)CN(O)C=O)C(=O)N1CCC(NCc2ccc(F)cc2)CC1 | 6.3 (≈ 12.1 µM) | 3.1 (≈ 5.98 µM) | 0.4 (≈ 0.771 µM) |  | 0.4 (≈ 0.771 µM) |  |  |
| CC(C)(C)[C@H](NC(=O)[C@H](CC1CCCC1)CN(O)C=O)C(=O)N1CCC(NCc2ccc3[nH]ccc3c2)CC1 | 6.3 (≈ 11.7 µM) | 3.1 (≈ 5.74 µM) | 6.3 (≈ 11.7 µM) | > 50 | 0.8 (≈ 1.48 µM) | > 50 |  |
| CC(C)(C)[C@H](NC(=O)[C@H](CC1CCCC1)CN(O)C=O)C(=O)N1CCC(NCc2ccc(C#N)cc2)CC1 | 3.1 (≈ 5.9 µM) | 0.8 (≈ 1.52 µM) | 0.8 (≈ 1.52 µM) |  | 0.4 (≈ 0.761 µM) |  | bioavailability [4]: 103%; Vd [5]: 3.49 L/kg; inhibition [12]: 19%; clearance [6]: 51.5 mL/min/kg; IC50 (Peptide deformylase): 30 nM; inhibition [13]: 54%; half-life [7]: 21.6 min; Tmax [8]: 30 min; inhibition [14]: 77%; inhibition [15]: -6% |
| CN[C@@H](CC(C)C)C(=O)N[C@H]1C(=O)N[C@@H](CC(N)=O)C(=O)N[C@H]2C(=O)N[C@H]3C(=O)N[C@H](C(=O)N[C@@H](C(=O)O)c4cc(O)cc(O)c4-c4cc3ccc4O)[C@H](O)c3ccc(c(Cl)c3)Oc3cc2cc(c3O[C@H]2O[C@@H](CO)[C@H](O)[C@@H](O)[C@@H]2O[C@@H]2C[C@@](C)(N)[C@@H](O)[C@@H](C)O2)Oc2ccc(cc2Cl)[C@H]1O | 3.1 (≈ 2.14 µM) | > 50 | > 50 | > 50 | 0.8 (≈ 0.552 µM) | > 50 |  |
| CC(C)(C)[C@H](NC(=O)[C@H](CC1CCCC1)CN(O)C=O)C(=O)N1CCC(NCc2ccc(O)c(O)c2)CC1 | > 50 | > 50 | > 50 |  | 12.5 (≈ 23.5 µM) |  |  |
| CC(C)(C)[C@H](NC(=O)[C@H](CC1CCCC1)CN(O)C=O)C(=O)N1CCC(NCc2ccc3c(c2)OCO3)CC1 | 6.3 (≈ 11.6 µM) | 3.1 (≈ 5.69 µM) | 0.8 (≈ 1.47 µM) | > 50 | 1.6 (≈ 2.94 µM) | > 50 |  |
| CC(C)(C)[C@H](NC(=O)[C@H](CC1CCCC1)CN(O)C=O)C(=O)N1CCC(NCc2nc3ccccc3[nH]2)CC1 | 6.3 (≈ 11.7 µM) | 6.3 (≈ 11.7 µM) | 12.5 (≈ 23.1 µM) | > 50 | 1.6 (≈ 2.96 µM) | > 50 |  |
| CC(C)(C)[C@H](NC(=O)[C@H](CC1CCCC1)CN(O)C=O)C(=O)N1CCC(NCc2ccccc2)CC1 | 3.1 (≈ 6.19 µM) | 1.6 (≈ 3.2 µM) | 0.8 (≈ 1.6 µM) | > 50 | 0.8 (≈ 1.6 µM) | > 50 |  |
| CC(C)(C)[C@H](NC(=O)[C@H](CC1CCCC1)CN(O)C=O)C(=O)N1CCC(Nc2ccc3cn[nH]c3c2)CC1 | 12.5 (≈ 23.7 µM) | 6.3 (≈ 12 µM) | 1.6 (≈ 3.04 µM) | > 50 | 0.4 (≈ 0.759 µM) | > 50 |  |
| CC(C)(C)[C@H](NC(=O)[C@H](CC1CCCC1)CN(O)C=O)C(=O)N1CCC(NCc2ccc[nH]2)CC1 | > 50 | > 50 | > 50 | > 50 | 6.3 (≈ 12.9 µM) | > 50 |  |
| COC(=O)c1ccc(CNC2CCN(C(=O)[C@@H](NC(=O)[C@H](CC3CCCC3)CN(O)C=O)C(C)(C)C)CC2)cc1 | 12.5 (≈ 22.4 µM) | 6.3 (≈ 11.3 µM) | 3.1 (≈ 5.55 µM) |  | 0.8 (≈ 1.43 µM) |  |  |
| CC(C)(C)[C@H](NC(=O)[C@H](CC1CCCC1)CN(O)C=O)C(=O)N1CCC(NCc2cc(F)c(F)cc2F)CC1 | 1.6 (≈ 2.88 µM) | 0.8 (≈ 1.44 µM) | 0.8 (≈ 1.44 µM) |  | 0.4 (≈ 0.721 µM) |  | ED50 (Streptococcus pneumoniae [9]): 3 mg/kg; bioavailability [4]: 95.8%; Vd [5]: 1.71 L/kg; inhibition [12]: 20%; clearance [6]: 19 mL/min/kg; IC50 (Peptide deformylase): 30 nM; inhibition [13]: 51%; ED50 (Enterococcus faecium [10]): 13.3 mg/kg; ED50 (Staphylococcus aureus [11]): 16.6 mg/kg; half-life [7]: 63 min; Tmax [8]: 30 min; inhibition [14]: 78%; inhibition [15]: -3% |
| CC(C)(C)[C@H](NC(=O)[C@H](CC1CCCC1)CN(O)C=O)C(=O)N1CCC(NCc2ccc(O)cc2)CC1 | > 50 | > 50 | 50 (≈ 96.8 µM) |  | 3.1 (≈ 6 µM) |  |  |
| CC(C)(C)[C@H](NC(=O)[C@H](CC1CCCC1)CN(O)C=O)C(=O)N1CCC(NCc2ccccn2)CC1 | 25 (≈ 49.8 µM) | 12.5 (≈ 24.9 µM) | 12.5 (≈ 24.9 µM) | > 50 | 1.6 (≈ 3.19 µM) | > 50 |  |
